In assay [1] the target is T1, Adrenergic receptor alpha-2 (Rattus norvegicus, UniProt P22086+P19328+P22909).
T1 sequence (P22086 whole entry): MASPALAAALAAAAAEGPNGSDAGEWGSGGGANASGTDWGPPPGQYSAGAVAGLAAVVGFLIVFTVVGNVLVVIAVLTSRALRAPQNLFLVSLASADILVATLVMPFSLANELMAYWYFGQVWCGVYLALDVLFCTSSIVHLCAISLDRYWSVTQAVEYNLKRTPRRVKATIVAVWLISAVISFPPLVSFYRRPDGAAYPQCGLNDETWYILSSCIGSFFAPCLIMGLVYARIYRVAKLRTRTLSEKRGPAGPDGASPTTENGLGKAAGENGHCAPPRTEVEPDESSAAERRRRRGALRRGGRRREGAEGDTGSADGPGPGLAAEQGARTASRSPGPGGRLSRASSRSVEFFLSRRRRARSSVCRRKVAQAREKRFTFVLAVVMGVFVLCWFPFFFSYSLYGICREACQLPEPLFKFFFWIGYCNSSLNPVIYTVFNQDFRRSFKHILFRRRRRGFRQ
T1 sequence (P19328 whole entry): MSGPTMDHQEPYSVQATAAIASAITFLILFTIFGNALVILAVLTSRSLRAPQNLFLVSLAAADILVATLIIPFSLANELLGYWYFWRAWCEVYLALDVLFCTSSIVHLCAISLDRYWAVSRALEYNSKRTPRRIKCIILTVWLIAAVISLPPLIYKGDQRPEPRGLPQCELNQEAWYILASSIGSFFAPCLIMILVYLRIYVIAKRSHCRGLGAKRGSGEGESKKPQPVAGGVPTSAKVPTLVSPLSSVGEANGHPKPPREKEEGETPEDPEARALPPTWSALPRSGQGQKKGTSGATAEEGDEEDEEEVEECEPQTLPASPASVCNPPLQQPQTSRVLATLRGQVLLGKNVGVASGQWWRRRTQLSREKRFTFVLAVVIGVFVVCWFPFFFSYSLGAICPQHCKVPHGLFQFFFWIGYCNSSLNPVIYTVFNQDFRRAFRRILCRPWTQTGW
T1 sequence (P22909 whole entry): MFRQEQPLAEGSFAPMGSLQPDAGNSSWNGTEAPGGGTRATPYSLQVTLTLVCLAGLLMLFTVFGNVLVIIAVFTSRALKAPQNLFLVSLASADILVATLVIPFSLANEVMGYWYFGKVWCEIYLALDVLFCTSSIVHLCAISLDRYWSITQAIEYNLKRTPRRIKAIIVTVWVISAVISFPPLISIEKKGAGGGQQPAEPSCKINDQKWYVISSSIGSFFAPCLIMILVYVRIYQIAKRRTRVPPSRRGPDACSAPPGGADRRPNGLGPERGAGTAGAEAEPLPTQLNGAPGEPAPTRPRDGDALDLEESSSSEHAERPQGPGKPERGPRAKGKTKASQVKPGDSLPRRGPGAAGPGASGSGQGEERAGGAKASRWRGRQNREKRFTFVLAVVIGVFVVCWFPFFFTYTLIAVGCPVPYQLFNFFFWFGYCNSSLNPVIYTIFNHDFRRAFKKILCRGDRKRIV
In words: pA2 value was measured in aAlpha-2 adrenergic receptor against clonidine in rat vas deferens. In short, it runs like this: (§1)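 Schild analysis with slope constrained to -1.0. Log(DR−1) was measured at three antagonist concentrations for α1 (norepinephrine) and four for α2 (clonidine), each tested at least five times. DR is the agonist ED50 with antagonist divided by that without. Curve parallelism was checked by linear regression (p < 0.05). Values are ± standard error of estimate.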

For assay [2], the target named is T2, Adrenergic receptor alpha-1 (Rattus norvegicus, UniProt P15823+P23944+P43140).
T2 sequence (P15823 whole entry): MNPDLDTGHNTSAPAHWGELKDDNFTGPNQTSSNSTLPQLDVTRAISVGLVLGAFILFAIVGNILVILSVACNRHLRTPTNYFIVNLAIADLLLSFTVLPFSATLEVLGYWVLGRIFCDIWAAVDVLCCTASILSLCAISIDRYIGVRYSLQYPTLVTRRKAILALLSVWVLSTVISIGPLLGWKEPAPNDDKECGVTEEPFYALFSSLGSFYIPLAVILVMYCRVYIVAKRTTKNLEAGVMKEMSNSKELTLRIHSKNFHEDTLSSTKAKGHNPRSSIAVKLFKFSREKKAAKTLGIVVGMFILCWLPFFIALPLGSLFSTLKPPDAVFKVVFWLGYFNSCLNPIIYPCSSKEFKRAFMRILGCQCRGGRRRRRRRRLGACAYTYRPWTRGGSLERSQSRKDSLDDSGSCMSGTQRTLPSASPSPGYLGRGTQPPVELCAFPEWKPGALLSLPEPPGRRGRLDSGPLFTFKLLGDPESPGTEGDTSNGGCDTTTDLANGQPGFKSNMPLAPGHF
T2 sequence (P23944 whole entry): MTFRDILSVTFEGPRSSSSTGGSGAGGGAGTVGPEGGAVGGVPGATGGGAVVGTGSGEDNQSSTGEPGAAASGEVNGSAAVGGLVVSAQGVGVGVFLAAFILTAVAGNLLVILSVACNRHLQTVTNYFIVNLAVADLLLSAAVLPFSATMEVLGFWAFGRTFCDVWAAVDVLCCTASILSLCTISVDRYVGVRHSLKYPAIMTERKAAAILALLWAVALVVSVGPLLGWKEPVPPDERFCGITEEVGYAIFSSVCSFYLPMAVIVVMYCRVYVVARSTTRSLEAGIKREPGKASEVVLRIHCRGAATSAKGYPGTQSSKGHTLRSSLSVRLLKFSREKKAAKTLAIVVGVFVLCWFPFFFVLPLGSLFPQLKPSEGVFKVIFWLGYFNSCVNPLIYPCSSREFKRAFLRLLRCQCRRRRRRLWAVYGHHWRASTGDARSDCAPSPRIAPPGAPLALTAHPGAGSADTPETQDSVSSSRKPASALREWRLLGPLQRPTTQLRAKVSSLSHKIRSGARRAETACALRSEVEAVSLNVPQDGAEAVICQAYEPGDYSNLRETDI
T2 sequence (P43140 whole entry): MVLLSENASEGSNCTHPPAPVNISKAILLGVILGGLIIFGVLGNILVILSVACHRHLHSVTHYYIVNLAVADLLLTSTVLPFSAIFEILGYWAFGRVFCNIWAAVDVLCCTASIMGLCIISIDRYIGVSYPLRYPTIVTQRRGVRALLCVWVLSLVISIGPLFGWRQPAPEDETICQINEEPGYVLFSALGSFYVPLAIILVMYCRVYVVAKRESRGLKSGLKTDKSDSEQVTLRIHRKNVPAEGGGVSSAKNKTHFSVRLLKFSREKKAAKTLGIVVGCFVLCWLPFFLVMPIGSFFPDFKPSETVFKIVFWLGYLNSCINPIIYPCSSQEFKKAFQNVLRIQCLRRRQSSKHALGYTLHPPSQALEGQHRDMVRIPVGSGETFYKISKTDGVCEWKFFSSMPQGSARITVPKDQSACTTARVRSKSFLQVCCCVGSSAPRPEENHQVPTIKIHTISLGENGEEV
In words: pA2 value was measured in Alpha-1 adrenergic receptor against norepinephrine in rat vas deferens. In outline:
as §1

In assay [3] the target is T1, Adrenergic receptor alpha-2. In words: pA2 value was measured in Alpha-2 adrenergic receptor against clonidine in rat vas deferens. In outline:
as §1

Assay [4] is described as follows: Selectivity ratio (alpha1/alpha2) of the compound. In short, it runs like this: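 α1/α2 selectivity is the antilog of the difference between pA2 at α1- and α2-adrenoreceptors. Each pA2 comes from Schild plots against norepinephrine (α1) or clonidine (α2).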
Assay [5] concerns the target T2, Adrenergic receptor alpha-1. The assay is described as follows: pIC50 value was measured in Alpha-1 adrenergic receptor against norepinephrine in rat vas deferens.

Regarding `COc1cccc(OC)c1OCCNC[C@H]1Oc2ccccc2OC1c1ccccc1` (stereo partly specified), the pA2 (as a rule, the negative logarithm of the molar antagonist concentration that doubles the agonist concentration needed for the same response) in assay [1] is 6.4; in assay [2], 9.3.
`COc1cccc(OC)c1OCCNC[C@H]1C(=O)c2ccccc2O[C@@H]1c1ccccc1`: the figures for the pA2 in assay [3] and in assay [2] were 4.85 and 8.27, respectively. Besides, the Selectivity ratio in assay [4] turned out to be 2630.
The compound `COc1cccc(OC)c1OCCNC[C@H]1Oc2ccccc2O[C@H]1c1ccccc1` registered a pA2 in assay [3] of 4.49. Moreover, in assay [4], the Selectivity ratio is 6. Moreover, the pIC50 (commonly the IC50 on a negative log10 scale, so that one unit is a factor of ten) in assay [5] was found to be 5.29.
Turning to `COc1cccc(OC)c1OCCNC[C@H]1Oc2ccccc2O[C@@H]1c1ccccc1`, the figures for the pA2 in assay [3] and in assay [2] were 4.22 and 8.59, respectively. Besides, the Selectivity ratio in assay [4] was determined as 23400.

(Values after ChEMBL document CHEMBL1124999, “3-Phenyl analogues of 2-[[[2-(2,6-dimethoxyphenoxy)ethyl]amino]-methyl]-1,4-benzodioxan (WB 4101) as highly selective alpha 1-adrenoceptor antagonists” (J Med Chem, 1990).)
